Only some compounds are listed: those with a hit (about 4.3% of all), similar ones and a draw of the others.
APP 5'UTR act: activates APP 5'UTR luciferase reporter; SH-SY5Y APP 5'UTR luciferase reporter, luminescence; zero percent = DMSO vehicle wells; activation, % at 2 µM; 1% of 190,000 active; AID 1276;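 active = activation above a set limit, based on mean plus 3 SD of controls, cut at about 140% in these data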
FLuc inhib CS: counter-screen for luciferase assay inhibitors: firefly luciferase inhibition. P08659. ATPLite firefly luciferase biochemical luminescence, 10 min. inhibition, % at 10 µM. 1.5% of 200,000 active;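 active = inhibition above about 50% when tested at 10 µM, limit read from the data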
Target sequence (P08659 whole entry, looked up): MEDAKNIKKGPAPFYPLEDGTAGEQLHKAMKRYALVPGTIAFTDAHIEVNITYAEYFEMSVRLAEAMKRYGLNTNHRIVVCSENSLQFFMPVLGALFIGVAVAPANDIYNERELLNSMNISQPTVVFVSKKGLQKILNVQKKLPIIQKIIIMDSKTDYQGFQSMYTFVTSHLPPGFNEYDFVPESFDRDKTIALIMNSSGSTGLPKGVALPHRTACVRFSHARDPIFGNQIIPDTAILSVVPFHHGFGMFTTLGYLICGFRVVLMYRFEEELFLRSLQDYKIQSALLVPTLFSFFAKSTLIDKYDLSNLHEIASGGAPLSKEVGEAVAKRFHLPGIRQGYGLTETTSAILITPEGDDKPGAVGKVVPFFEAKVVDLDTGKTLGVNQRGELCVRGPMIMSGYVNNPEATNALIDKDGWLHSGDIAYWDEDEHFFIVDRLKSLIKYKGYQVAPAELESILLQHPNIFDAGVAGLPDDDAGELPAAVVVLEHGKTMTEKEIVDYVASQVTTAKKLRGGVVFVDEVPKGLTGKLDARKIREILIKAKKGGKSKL
FLuc act counter: affects firefly luciferase, flagging false hits in luciferase stimulation screens | 200,000 tested, under 10 active | ATPlite luciferase biochemical, luminescence, 10 min; 0 = ATP-free wells, 1 = DMSO control | P08659 | activation factor at 10 µM;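 active = luciferase activation factor, scaled between plate controls, of at least 2 with compound at 10 µM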
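Material: Luciferase/luciferin reagent mix; Doses: test compounds dosed from 2 mM stocks in 100% DMSO; Schedule: 10 min incubation after luciferase reagent addition, room temperature; Measured by: luminescence from luciferase reaction; Read-out: luminescence gain marking luciferase activators.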
sdo1 growth: sdo1-depleted yeast growth rescue. S. cerevisiae sdo1-depleted JHY4D growth rescue, OD600 30 h; active compounds read high; pdr5 snq2 efflux-pump mutant strain. z-score at 10 µM. 0.21% of 140,000 active;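 active = z-score above 3 at both the 24 hr and the 30 hr optical density reads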;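 also: z-score against mean and SD of all compound wells on the same plate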
STAT1 activator: activators of IFN-gamma induced STAT1 signaling | activation (% of control), % at 5.5 µM | 2.6% of 200,000 active | NIH 3T3 STAT1-luciferase reporter, luminescence; 100% = IFN-gamma alone, no compound;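 active = activation above the screen-wide mean activation plus 3 SD, cut at about 130% in these data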;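 also: raw ratio to IFN-gamma control signal so 100% means no change and 0% no light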
NF-kB neuron act: compounds increasing NF-kB expression in human neuronal cells; NF-kB reporter expression; active compounds read high; fold change at 12.5 µM; 1.6% of 190,000 active; in the data active = fold change above about 3.3
* marks the source's active call; other numbers are inactive results; nt = no result given.

SMILES	APP 5'UTR act	FLuc inhib CS	FLuc act counter	sdo1 growth	STAT1 activator	NF-kB neuron act
COc1cc(/C=C/c2noc(-c3ccccc3O)n2)cc(OC)c1OC	52	-5	1	-0.7	102	1.3
COc1ccc(C2N(Cc3ccccc3)CCN2Cc2ccccc2)cc1[N+](=O)[O-]	11	-8	1.1	nt	94	1.1
CC(C)c1nnc(NC(=O)C2CCCO2)s1 (stereo unspecified)	0	-3	1	nt	111	1.3
Cc1ccc(C(=O)/C=C\C(=O)c2ccc(C)cc2)cc1	-88	0	1	-2.3	93	2.4
CCC1(CC)NC(=O)N(CC(=O)N2N=C(c3ccc(Cl)cc3)CC2c2ccco2)C1=O (stereo unspecified)	-11	-9	1.1	nt	106	0.63
Cn1c(-c2ccc(N)cc2)nc2ccccc21	47	19	0.8	0.62	109	2
COc1ccc(CN=C2Nc3ccccc3CS2)cc1	200*	53*	0.5	-0.59	126	6.7*
CCOc1ccc(C(=O)Nc2cccc(C(=O)O)c2)cc1Cl	76	79*	0.2	nt	34	6.2*
O=C(c1ccc(Cl)cc1)c1cnc(Nc2ccccc2Cl)s1	116	58*	0.4	-0.08	145*	3.2
COC(=O)c1c(C(=O)OC)c(-c2cccc(Cl)c2)n2c1CS(=O)C2 (stereo unspecified)	27	-5	1.1	nt	102	1.1
CC(CCc1ccccc1)NC(=O)C(=O)N1CCOCC1 (stereo unspecified)	5	-7	1.1	nt	102	1.1
COc1ccc(N/N=C(\C#N)C(=N)N2CCOCC2)cc1	51	9	0.9	nt	116	1.2
O=C(NC1CCCCCC1)c1c2c(nc3ccccc13)CCN(Cc1ccccc1)C2	13	-5	1.1	-0.66	96	0.33
Cc1ccc(NC(=O)N2CCCC2)cc1Cl	31	7	0.9	nt	117	1.4
CN(C)c1ccc(C2=NOC(CN3C(=O)c4ccccc4S3(=O)=O)C2)cc1 (stereo unspecified)	93	10	0.9	0.55	147*	3.4*
COc1ccc(Nc2cnn(-c3nc4ccccc4s3)c(=O)c2Cl)cc1	-19	29	0.7	-1.6	96	1.9
COc1cccc(-c2cn3nc(C)c(C)nc3n2)c1	141*	22	0.8	0.73	127	2.7
Cc1nn(-c2ccccc2Cl)c(Cl)c1/C=N/Nc1nc2ccccc2s1	-39	81*	0.2	2.6	70	0.36
O=C1/C(=C/c2ccco2)CCc2ccccc21	164*	61*	0.4	-0.16	105	2.9
Cc1csc2nc(CSc3nc4ccccc4o3)cn12	72	9	0.9	-0.69	120	2
C=CCn1c(SC(C)C#N)nc2sc(CC)cc2c1=O (stereo unspecified)	-15	1	1	nt	100	0.79
O=C1CN(C(=O)CSc2nnc(C3CC3)n2-c2ccccc2)c2ccccc2N1	-2	3	1	0.87	96	0.97
COc1cccc(OC)c1C(=O)NNC(=O)c1cccc(COc2ccc3c(c2)CCC3)c1	79	18	0.8	-0.95	76	2.5
CSc1nc2ccc(NC(=O)C3CCCO3)cc2s1 (stereo unspecified)	29	18	0.8	-0.15	132*	2.1
Cc1cc(NC(=O)c2ccc(Cl)cc2)c(C)cc1O	21	53*	0.5	nt	115	1.3
SMILES	APP 5'UTR act	FLuc inhib CS	FLuc act counter	sdo1 growth	STAT1 activator	NF-kB neuron act
O=c1c2sc(-c3ccccc3)cc2nc2n1CCC2	125	55*	0.5	-2.4	106	3.9*
Cc1ccc(/C=C/c2nc3ccccc3[nH]2)o1	259*	86*	0.1	nt	90	6.5*
Cc1cccc(NC(=S)NNC(=O)c2csc(C)c2)c1	61	57*	0.4	0.97	98	2.6
O=C(COC(=O)c1ccccn1)c1ccc(Br)cc1	4	63*	0.4	-0.31	102	1.1
CN(C)c1ccc(NC(=O)c2ccc([N+](=O)[O-])cc2Cl)cc1	105	27	0.7	-0.32	145*	1.7
CC(C)c1nnc(NC(=O)c2cccc(-n3cnnn3)c2)s1	11	-3	1	0.04	102	1.1
c1coc(CNc2c3c(nc4ncnn24)CCCC3)c1	12	-7	1.1	1.9	97	0.9
